In brackets after ≈: the same amount, converted by molar mass.

These results are taken from ChEMBL document CHEMBL5154895, “Mechanistic Studies and In Vivo Efficacy of an Oxadiazole-Containing Antibiotic” (J Med Chem, 2022).

The subject of series [1] is Staphylococcus aureus. The experiment in a line: Antibacterial activity against Staphylococcus aureus ATCC 25923 assessed as inhibition of bacterial growth incubated for 18 to 20 hrs by broth microdilution method. The settings on record: time 18-20 hrs. The class given is functional. Summed up: (§1)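 Broth microdilution per CLSI. Inoculum at 0.5 McFarland, diluted in cation-adjusted Mueller Hinton broth to about 5 × 10^5 CFU/mL. Serial compound dilutions incubated aerobically at 37° C for 18–20 hours. MIC taken as the lowest concentration completely inhibiting visible growth.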
A general note: Broth dilution looks for growth in wells or tubes with falling amounts of substance.

Series [2] has as its system Staphylococcus aureus. The experiment in a line: Antibacterial activity against Staphylococcus aureus MRSA ATCC 33592 assessed as inhibition of bacterial growth incubated for 18 to 20 hrs by broth microdilution method. The note with it: time 18-20 hrs. The series is classed as functional. Put shortly: as §1
A short description of series [3]: Toxicity in Balb/c mouse infected with methicillin-resistant Staphylococcus aureus USA300 assessed as hemorrhage at 25 mg/kg, ip administered 2 days post infection twice daily and measured after 5 days post compound treatment by H and E staining based histopathological analysis. The series is classed as organism-based. The settings on record: in vivo, 120 h, time 5 day.

Series [4] in a line: Toxicity in Balb/c mouse infected with methicillin-resistant Staphylococcus aureus USA300 assessed as necrosis at 25 mg/kg, ip administered 2 days post infection twice daily and measured after 5 days post compound treatment by H and E staining based histopathological analysis. The series is classed as organism-based. The note with it: in vivo, 120 h, time 5 day.
Series [5] in a line: In vivo antibacterial activity against methicillin-resistant Staphylococcus aureus USA300 infected Balb/c mouse model assessed as reduction in bacterial infection in skin wounds at 25 mg/kg , ip administered 2 days post infection once daily and measured after 5 days post compound treatment by histopathological analysis. The settings on record: time 5 day. Set-up: scale not given: the % may be the effect or the level left.

The nature of series [6]: Toxicity in Balb/c mouse infected with methicillin-resistant Staphylococcus aureus USA300 assessed as chronic inflammatory response at 25 mg/kg, ip administered 2 days post infection twice daily and measured after 5 days post compound treatment by H and E staining based histopathological analysis. The series is classed as organism-based. The note with it: in vivo, 120 h, time 5 day.

Series [7] is described as follows: Toxicity in Balb/c mouse infected with methicillin-resistant Staphylococcus aureus USA300 assessed as necrosis administered topically twice daily 2 days post infection and measured after 5 days post compound treatment by H and E staining based histopathological analysis. The settings on record: in vivo, topical_or_ocular, 120 h, time 5 day. Summed up: (§2)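 MRSA USA300-infected punch wounds in mice, n=5. Topical 2% agent or petroleum jelly vehicle twice daily from day 2 for 5 days. The left wound was formalin-fixed, cut into 4-μm sections and H&E-stained. Whole slides were scanned and assessed by a board-certified veterinary pathologist for necrosis, inflammation, haemorrhage and related features.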

A short description of series [8]: Toxicity in Balb/c mouse infected with methicillin-resistant Staphylococcus aureus USA300 assessed as hemorrhage administered topically twice daily 2 days post infection and measured after 5 days post compound treatment by H and E staining based histopathological analysis. The note with it: in vivo, topical_or_ocular, 120 h, time 5 day. Put shortly: as §2
Series [9] in a line: Toxicity in Balb/c mouse infected with methicillin-resistant Staphylococcus aureus USA300 assessed as chronic inflammatory response administered topically twice daily 2 days post infection and measured after 5 days post compound treatment by H and E staining based histopathological analysis. The note with it: in vivo, topical_or_ocular, 120 h, time 5 day. Put shortly:
as §2

The nature of series [10]: In vivo antibacterial activity against methicillin-resistant Staphylococcus aureus USA300 infected in Balb/c mouse model assessed as reduction in bacterial infection in skin wounds administered topically twice daily 2 days post infection and measured after 5 days post compound treatment by CFU counting. The settings on record: time 5 day. Also noted: scale not given: the % may be the effect or the level left.

The term MIC denotes the least concentration at which growth counts as inhibited. For the compound `C[C@@H]1C[C@H](C)CN(S(=O)(=O)c2ccc(C(=O)N(C)c3nnc(-c4ccc(C(F)(F)F)cc4)o3)cc2)C1`, the MIC in the series with Staphylococcus aureus [1] and in the series on Staphylococcus aureus [2] was over 64 µg/mL throughout.
With `CCC[C@@H]1C[C@@H](C(=O)N[C@@H]([C@H]2O[C@H](SC)[C@H](O)[C@@H](O)[C@H]2O)[C@H](C)Cl)N(C)C1` [CLINDAMYCIN], the Activity entry is on record as “Toxic” in [3], “Toxic” in series [4], 93.4% in [5] and “Toxic” in [6].
For the compound `CC1CCN(S(=O)(=O)c2ccc(C(=O)Nc3nnc(-c4ccc(C(F)(F)F)cc4)o3)cc2)CC1`, the MIC with Staphylococcus aureus [1] and with Staphylococcus aureus [2] was 1 µg/mL (≈ 2.02 µM) in each case.
For `O=C(Nc1nnc(-c2ccc(C(F)(F)F)cc2)o1)c1ccc(S(=O)(=O)N2C[C@@H]3CC[C@H]2C3)cc1`, the MIC with Staphylococcus aureus [1] and in the series on Staphylococcus aureus [2] was 2 µg/mL (≈ 4.06 µM) each time.
On to `O=C(Nc1nnc(-c2ccc(C(F)(F)F)cc2)o1)c1ccc(S(=O)(=O)NC2CC2)cc1`, for which the MIC in the series on Staphylococcus aureus [1] and with Staphylococcus aureus [2] was 4 µg/mL (≈ 8.84 µM) throughout.
For `CC1CCCCN1S(=O)(=O)c1ccc(C(=O)Nc2nnc(-c3ccc(C(F)(F)F)cc3)o2)cc1` (stereo unspecified), the MIC in the series on Staphylococcus aureus [1] and in the series with Staphylococcus aureus [2] was 2 µg/mL (≈ 4.04 µM) throughout.
On to `CC1CCCN(S(=O)(=O)c2ccc(C(=O)Nc3nnc(-c4ccc(C(F)(F)F)cc4)o3)cc2)C1` (stereo unspecified), for which the MIC with Staphylococcus aureus [1] and in the series with Staphylococcus aureus [2] was 2 µg/mL (≈ 4.04 µM) each time.
On to `C/C(=C\C(=O)OCCCCCCCCC(=O)O)C[C@@H]1OC[C@H](C[C@@H]2O[C@H]2[C@@H](C)[C@H](C)O)[C@@H](O)[C@H]1O` [MUPIROCIN], for which the Activity entry in [7] is given as “Toxic”; in [8], “Toxic”; in series [9], “Toxic”; in [10], 98.8%.
Regarding `O=C(Nc1nnc(-c2ccc(C(F)(F)F)cc2)o1)c1ccc(S(=O)(=O)N2CCCCC2)cc1`, the MIC in the series with Staphylococcus aureus [1] and with Staphylococcus aureus [2] was 2 µg/mL (≈ 4.16 µM) each time.
As to `O=C(Nc1nnc(-c2ccc(C(F)(F)F)cc2)o1)c1ccc(S(=O)(=O)N2CCCC2)cc1`, the MIC in the series with Staphylococcus aureus [1] and in the series with Staphylococcus aureus [2] was 2 µg/mL (≈ 4.29 µM) each time.
For `CN(C)S(=O)(=O)c1ccc(C(=O)Nc2nnc(-c3ccc(C(F)(F)F)cc3)o2)cc1`, the MIC in the series with Staphylococcus aureus [1] and in the series on Staphylococcus aureus [2] was 16 µg/mL (≈ 36.3 µM) throughout.
